T cruzi inh = inhibitors of intracellular T. cruzi growth, primary screen, luminescence, NIH3T3 host cells | actives 1.4% (n = 300,000) | inhibition, % (test concentration not listed) | T. cruzi beta-gal in NIH3T3, 90 h;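 active means mean inhibition across valid replicates above about 55%, limit read from the data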;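 further: signal also drops with host cell toxicity which is not excluded here; 0% = plate median of DMSO wells and 100% = zero luminescence signal; higher percent means less beta-gal luminescence so fewer parasites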
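System: NIH/3T3 fibroblasts plus reporter T. cruzi. Medium: DMEM plus 2% FBS. Probe or stimulus: 5000 reporter trypomastigotes per well. Compound: single 50 nL compound addition per well in DMSO. Incubation: co-culture of at least 90 h after 3 h attachment. Detection: GalScreen β-gal luminescence, detergent lysis, 60 min. Evaluation: parasite load inhibition, %.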
PREPL inh = PREPL enzyme inhibitors, primary screen, biochemical, fluorescence polarization. Prolyl endopeptidase-like (Homo sapiens), Q4J6C6. inhibition, % at 5.96 µM. recombinant PREPL, fluorescence polarization activity-based probe. actives 0.68% (n = 320,000); in the data active means inhibition above about 43%;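 further: 0% = enzyme with DMSO and 100% = wells lacking enzyme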
Target sequence (Q4J6C6 whole entry, looked up): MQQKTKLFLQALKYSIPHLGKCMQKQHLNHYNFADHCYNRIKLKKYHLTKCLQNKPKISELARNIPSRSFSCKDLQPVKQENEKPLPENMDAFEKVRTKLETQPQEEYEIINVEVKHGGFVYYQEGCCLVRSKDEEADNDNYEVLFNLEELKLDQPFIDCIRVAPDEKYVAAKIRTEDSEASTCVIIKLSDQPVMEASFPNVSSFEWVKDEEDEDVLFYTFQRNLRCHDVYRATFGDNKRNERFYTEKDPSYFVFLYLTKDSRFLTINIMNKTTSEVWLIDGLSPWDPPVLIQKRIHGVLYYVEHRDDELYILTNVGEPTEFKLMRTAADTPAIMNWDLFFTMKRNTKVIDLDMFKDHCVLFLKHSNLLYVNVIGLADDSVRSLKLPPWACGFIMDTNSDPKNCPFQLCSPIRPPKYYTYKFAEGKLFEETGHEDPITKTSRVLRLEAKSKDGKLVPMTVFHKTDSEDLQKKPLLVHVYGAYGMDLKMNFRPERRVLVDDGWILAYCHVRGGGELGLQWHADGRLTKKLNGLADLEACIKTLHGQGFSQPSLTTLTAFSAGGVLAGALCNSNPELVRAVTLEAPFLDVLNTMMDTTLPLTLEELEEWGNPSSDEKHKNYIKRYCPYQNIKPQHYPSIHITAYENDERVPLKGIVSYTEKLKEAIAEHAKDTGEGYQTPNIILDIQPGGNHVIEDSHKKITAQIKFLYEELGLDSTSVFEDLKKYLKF
CHOP inhibitor = inhibitors of CHOP promoter induction, primary screen, cell-based, unfolded protein response, luciferase reporter; CHO-K1 CHOP-promoter luciferase, tunicamycin-induced, 15-18 h; inhibition, % at 10 µM; actives 3.8% (n = 220,000); AID 2732, 2010;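 active means compounds that reduced the stress-induced luciferase reporter signal by more than about 70% of percent inhibition, limit read from the data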;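 further: 0% = tunicamycin plus vehicle and 100% = wells without tunicamycin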
Beta apoptosis = inhibitors of cytokine-induced beta cell apoptosis, primary screen, luminescence; INS-1E cytokine-induced death, ATP luminescence, 48 h; percent of positive-control rescue, neutral wells zero; AID 435005, 2010; protection from apoptosis, % (no concentration beside the values); actives 0.8% (n = 300,000);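 active means Every replicate reaches about 75%, or at least half do and their mean reaches it too, limit read from the data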;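 further: 0% = cytokine-treated negative control wells and 100% = positive control rescue; higher means more ATP so stronger rescue from cytokine killing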
CSC inhib = cancer stem cell viability inhibitors, primary screen, luminescence. cancer stem cell-like cells viability. inhibition, % at 7.5 µM. actives 1.1% (n = 300,000); in the data active means inhibition above about 75%; tested in HMLE shEcad cells
GRIN3A LBD mod = binders of NR3A ligand-binding domain, primary screen, biophysical, differential scanning fluorimetry, uHTS; NR3A LBD differential scanning fluorimetry, Tm shift; 0% = protein alone, 100% = glycine-bound protein; Tm shift relative to glycine control, % at 25 µM; actives 2.5% (n = 340,000); AID 1259313, 2017;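 active means melting temperature shift of at least 10% of the positive control shift, at one fixed dose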
Active calls of the source: *; / = not tested or not shown. Hits are enriched below; roughly 6.7% of the tested compounds scored in any of these assays.

SMILES	T cruzi inh	PREPL inh	CHOP inhibitor	Beta apoptosis	CSC inhib	GRIN3A LBD mod
COc1ccc(C(=O)NC(=S)Nc2ccc(S(=O)(=O)Nc3cc(OC)ncn3)cc2)cc1	-10	-3	/	3	-5	-19
Fc1ccccc1/C=N/Nc1ncnc2ccccc12	-22	43	-17	4	2	-5
CSc1ccc(S(=O)(=O)Nc2ccc(N3CCOCC3)c(Cl)c2)cc1	-30	1	53	104*	3	-22
Nc1nc(-c2cccnc2)nn1C(=O)Cc1ccccc1	-11	-2	78*	-16	-11	0
O=C(Nc1nc(-c2ccccn2)cs1)c1cccc(S(=O)(=O)N2CCOCC2)c1	/	6	/	68	35	-2
NC(=O)C1CCCN(CC(=O)Nc2cc(S(=O)(=O)N3CCOCC3)ccc2N2CCCC2)C1 (centres undefined)	/	4	/	1	/	0
COc1ccc2nc(NC(=O)CNS(=O)(=O)c3cccs3)sc2c1	-2	-6	-6	-2	-10	4
Cc1ccc(NCC(=O)N/N=C/c2cccc(Br)c2)cc1	-4	17	4	/	-1	0
COC(=O)Oc1ccc(/C=N/NC(=O)CSCc2ccc(Cl)cc2)cc1OC	-1	-47	78*	-2	19	-3
S=C(NCCc1ccccc1)N/N=C/c1ccccc1Cl	-12	-22	44	-5	9	-1
Cn1c(N/N=C2\CCCc3ccccc32)nc2c1c(=O)n(Cc1ccc(F)cc1)c(=O)n2C	-2	/	83*	/	/	-6
CCSc1nnc(NC(=O)c2cc(OC)c(OC)c(OC)c2)s1	13	14	1	5	-8	-2
CC(=O)c1ccc(NC(=O)NC2CC(=O)N(c3ccc4c(c3)OCCO4)C2)cc1 (centres undefined)	-7	5	/	/	-2	14*
CCCCOc1ccc(C(=O)NCC(=O)NCCOc2ccccc2OC)cc1	/	0	/	2	-3	1
COc1ccccc1N1CCN(c2ncc(C(=O)N3CCN(c4cccc(Cl)c4)CC3)c3ccccc23)CC1	61*	11	86*	89*	20	0
N#CCSc1nnc(CNc2cccc(Cl)c2)o1	-5	0	10	-1	-5	14*
COc1cc(/C=C/C(=O)Nc2nnc(CC(C)(C)C)s2)cc(OC)c1OC	28	17	90*	-3	/	9
CC(C)c1ccc(C2NC(=S)NC3=C2C(=O)CC(C)(C)C3)cc1 (centres undefined)	14	6	20	-1	-2	1
COc1cc(C(=O)N[C@H](C(=O)NC(C)C23CC4CC(CC(C4)C2)C3)C(C)C)cc(OC)c1OC (some centres undefined)	-4	14	75*	/	-1	2
CC(Oc1ccc(Cl)cc1Cl)C(=O)NCCC1=CCCCC1 (centres undefined)	16	-5	90*	-1	4	-5
Cc1ccc(OCC(=O)NCCNC(=O)COc2ccc(C)cc2)cc1	-11	-11	/	5	6	0
Cc1ccc(C)c(-c2cc(C(=O)Nc3sc(C)c(C)c3C(N)=O)c3ccccc3n2)c1	29	0	67	-5	54	14*
CS(=O)(=O)c1ccc2nc(NC(=O)c3ccc(Cl)cc3)sc2c1	-10	-3	/	10	2	8
O=S(=O)(Nc1cccc2cccnc12)c1ccc(S(=O)(=O)N2CCCC2)cc1	69*	6	-33	53	45	-6
O=C(Nc1cccc(S(=O)(=O)Nc2ccc(Cl)cc2)c1)c1ccc[n+]([O-])c1	13	-13	8	-4	6	1
COc1cc(OC)cc(-c2sc3ccc(OC)cc3c2C#CC(C)(C)O)c1	/	17	/	-9	-6	-6
N#Cc1ccsc1NC(=O)C1CCN(C(=O)c2ccc(Cl)cc2)CC1	-7	2	/	0	-15	0
CCN(c1ccccc1)S(=O)(=O)c1ccc(NCC2COc3ccccc3O2)nc1 (centres undefined)	17	4	85*	2	24	-4
C/C(=N/NC(N)=S)c1ccc(Br)s1	61*	-2	14	1	-8	-3
